Test results taken from ChEMBL document CHEMBL1125290, “Bis basic substituted diaminobenzobisthiazoles as potential antiarthritic agents” (1992).
Several values for one entry are separate records, joined by “and”; a condition that tells them apart may be missing. Equal values may be shown once.

Key:
Rattus norvegicus [1] = assay: Antiinflammatory activity against D-adjuvant arthritis in uninjected rat paw at the dose of 100 mg/kg by oral administration; assay type: functional
Rattus norvegicus [2] = assay: Antiinflammatory activity against D-adjuvant arthritis in injected rat paw at the dose of 100 mg/kg by oral administration; assay type: functional
Rattus norvegicus [3] = organism: Rattus norvegicus; assay: Antiinflammatory activity in D-adjuvant induced arthritis in rat measured by the change in body weight; assay type: functional; design: concentration or dose not given beside the values
Rattus norvegicus [4] = assay: Antiinflammatory activity against carrageenan induced rat paw edema (CPE), dosed orally; assay type: functional
In short: (§1)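 Male Sprague–Dawley rats (150 ± 10 g), five per group. Compound or vehicle given orally in 0.5% methylcellulose 1 h before subplantar injection of 0.1 mL 1% carrageenan in saline into the right hind paw. Paw volume measured by mercury displacement before dosing and 3 h after carrageenan; the difference is the edema volume. ANOVA with Dunnett's t test.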

Rattus norvegicus [5] = assay: Antiinflammatory activity against D-adjuvant arthritis in injected rat paw at the dose of 5 mg/kg by oral administration; assay type: functional
Rattus norvegicus [6] = assay: Antiinflammatory activity against D-adjuvant arthritis in uninjected rat paw at the dose of 5 mg/kg by oral administration; assay type: functional
Rattus norvegicus [7] = assay: Antiinflammatory activity against D-adjuvant arthritis in injected rat paw at the dose of 50 mg/kg by oral administration; assay type: functional
Rattus norvegicus [8] = assay: Antiinflammatory activity against D-adjuvant arthritis in uninjected rat paw at the dose of 50 mg/kg by oral administration; assay type: functional
In short: (§2)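 Rat developing adjuvant arthritis screen with oral dosing on a prophylactic protocol. Percent change in body weight versus untreated animals was recorded as a preliminary toxicity sign. Significance was assessed against controls by two-tailed Student's t test, p < 0.05.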

Mus musculus [9] = assay: Percent suppression of plaque forming cells in spleen cell suspension at a dose of 100 mg/kg, po. in AKR mice, p<0.05; assay type: functional
Mus musculus [10] = assay: Percent suppression of plaque forming cells in spleen cell suspension at a dose of 200 mg/kg, po. in AKR mice, p<0.05; assay type: functional
Mus musculus [11] = assay: Percent suppression of plaque forming cells in spleen cell suspension at a dose of 50 mg/kg, po. in AKR mice, p<0.05; assay type: functional
Rattus norvegicus [12] = assay: Antiinflammatory activity dosed orally against D-adjuvant arthritis in uninjected rat paw at 50 mg/kg; assay type: functional; details: route oral
Rattus norvegicus [13] = assay: Antiinflammatory activity against D-adjuvant arthritis in uninjected rat paw at the dose of 10 mg/kg by oral administration; assay type: functional
Rattus norvegicus [14] = assay: Antiinflammatory activity against D-adjuvant arthritis in injected rat paw at the dose of 10 mg/kg by oral administration; assay type: functional
Rattus norvegicus [15] = assay: Antiinflammatory activity against D-adjuvant arthritis in injected rat paw at the dose of 25 mg/kg by oral administration; assay type: functional
Rattus norvegicus [16] = assay: Antiinflammatory activity against D-adjuvant arthritis in uninjected rat paw at the dose of 25 mg/kg by oral administration; assay type: functional
Rattus norvegicus [17] = assay: Antiinflammatory activity dosed orally against carrageenan induced rat paw edema(CPE).value in the parentheses is the dose(mg/kg).; assay type: functional; in short: as §1
Rattus norvegicus [18] = assay: Antiinflammatory activity dosed orally against D-adjuvant arthritis in rat.; assay type: functional
Rattus norvegicus [19] = assay: Antiinflammatory activity dosed orally against carrageenan induced rat paw edema(CPE); assay type: functional; in short: as §1
Rattus norvegicus [20] = assay: Antiinflammatory activity dosed orally against D-adjuvant arthritis in rat measured by the change in the weight of the body; assay type: functional
Rattus norvegicus [21] = assay: Antiinflammatory activity against D-adjuvant arthritis in injected rat paw at the dose of 2.5 mg/kg by oral administration; assay type: functional
In short: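 Rats dosed orally in a developing adjuvant arthritis screen; swelling of the adjuvant-injected paw scored against untreated arthritic controls. Significance by two-tailed Student's t test, p < 0.05. Percent change in body weight versus untreated animals recorded as a preliminary toxicity indication.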

Rattus norvegicus [22] = assay: Antiinflammatory activity against D-adjuvant arthritis in uninjected rat paw at the dose of 1.0 mg/kg by oral administration; details: read-out: Inhibition
Rattus norvegicus [23] = assay: Antiinflammatory activity against D-adjuvant arthritis in injected rat paw at the dose of 1.0 mg/kg by oral administration; assay type: functional; in short: as §2
Mus musculus [24] = assay: Percent suppression of plaque forming cells in spleen cell suspension at a dose of 125 mg/kg, po. in AKR mice; assay type: functional
Rattus norvegicus [25] = assay: Antiinflammatory activity dosed orally against D-adjuvant arthritis in injected rat paw at 50 mgKg; assay type: functional
Rattus norvegicus [26] = assay: Antiinflammatory activity dosed orally against D-adjuvant arthritis in injected rat paw at 100 mg/Kg; assay type: functional; details: po
Rattus norvegicus [27] = assay: Antiinflammatory activity dosed orally against D-adjuvant arthritis in uninjected rat paw at 100 mg/Kg; assay type: functional; details: po

Structure (SMILES)	Activity (Rattus norvegicus [3])	Inhibition (Rattus norvegicus [4])	inhibition in vivo at 50 mg/kg (Rattus norvegicus [7])	inhibition in vivo at 50 mg/kg (Rattus norvegicus [8])	Inhibition (Rattus norvegicus [19])	also measured
CCN(CC)CC(=O)Nc1nc2c(cc(Cl)c3nc(NC(=O)CN(CC)CC)sc32)s1	-58%	35%	–	–	–	inhibition in vivo at 100 mg/kg (Rattus norvegicus [1]): 62%; inhibition in vivo at 100 mg/kg (Rattus norvegicus [2]): 0%
CCN(CC)CC(=O)Nc1nc2cc3sc(NC(=O)CN(CC)CC)nc3cc2s1.Cl.Cl	-33%	9%	–	–	–	inhibition in vivo at 5 mg/kg (Rattus norvegicus [5]): 11%; inhibition in vivo at 5 mg/kg (Rattus norvegicus [6]): 0%
CCN(CC)CC(=O)Nc1nc2cc3nc(NC(=O)CN(CC)CC)sc3cc2s1	–	9%	76%	98%	–	Activity (Mus musculus [9]): 82%; Activity (Mus musculus [10]): 83%; Activity (Mus musculus [11]): 67%; inhibition in vivo at 50 mg/kg (Rattus norvegicus [12]): 98%
Nc1nc2cc3nc(N)sc3cc2s1	-20%	60%	–	–	–	inhibition in vivo at 100 mg/kg (Rattus norvegicus [1]): 92%; inhibition in vivo at 100 mg/kg (Rattus norvegicus [2]): 79%
Nc1nc2cc3sc(N)nc3cc2s1	-30%	4%	–	–	–	inhibition in vivo at 10 mg/kg (Rattus norvegicus [13]): 100%; inhibition in vivo at 10 mg/kg (Rattus norvegicus [14]): 88%
CCN(CC)CC(=O)Nc1nc2c(C(F)(F)F)c3nc(NC(=O)CN(CC)CC)sc3c(Cl)c2s1.Cl.Cl	-22%	18%	–	–	–	inhibition in vivo at 25 mg/kg (Rattus norvegicus [15]): 57%; inhibition in vivo at 25 mg/kg (Rattus norvegicus [16]): 100%
CC1CCC(NCC(=O)Nc2nc3cc4nc(NC(=O)CNC5CCC(C)CC5)sc4cc3s2)CC1 (stereo not given)	-4%	–	21%	54%	–	Inhibition (Rattus norvegicus [17]): 3%
CCN(CC)CC(=O)Nc1nc2cc3nc(NC(=O)CCl)sc3cc2s1	–	–	38%	0%	25%	Body weight change (Rattus norvegicus [18]): -16%
CCN(CC)C(C)C(=O)Nc1nc2cc3nc(NC(=O)C(C)N(CC)CC)sc3cc2s1.Cl.Cl (stereo not given)	–	–	0%	0%	0%	Activity (Rattus norvegicus [20]): -19%
CCN(CC)CC(=O)Nc1nc2c(Cl)c3nc(NC(=O)CN(CC)CC)sc3c(Cl)c2s1	-33%	19%	–	–	–	inhibition in vivo at 10 mg/kg (Rattus norvegicus [13]): 71%; inhibition in vivo at 10 mg/kg (Rattus norvegicus [14]): 30%
CCN(CC)CCC(=O)Nc1nc2cc3nc(NC(=O)CCN(CC)CC)sc3cc2s1	–	–	29%	48%	16%	Body weight change (Rattus norvegicus [18]): -5%
CCN(CC)CCNc1nc2cc3nc(NCCN(CC)CC)sc3cc2s1	3%	14%	–	–	–	inhibition in vivo at 100 mg/kg (Rattus norvegicus [1]): 0%; inhibition in vivo at 100 mg/kg (Rattus norvegicus [2]): 33%
O=P1(N(CCCl)CCCl)NCCCO1 (stereo not given) [CYCLOPHOSPHAMIDE ANHYDROUS]	–	–	–	–	18%	inhibition in vivo at 25 mg/kg (Rattus norvegicus [15]): 86%; inhibition in vivo at 25 mg/kg (Rattus norvegicus [16]): 100%; Body weight change (Rattus norvegicus [18]): -19%
COc1ccc2c(c1)c(CC(=O)O)c(C)n2C(=O)c1ccc(Cl)cc1 [INDOMETHACIN]	–	–	–	–	63% and 34%	inhibition in vivo at 2.5 mg/kg (Rattus norvegicus [21]): 71%; inhibition in vivo at 1 mg/kg (Rattus norvegicus [22]): 69%; Body weight change (Rattus norvegicus [18]): 18% and 28%; inhibition in vivo at 1 mg/kg (Rattus norvegicus [23]): 61%
CN(CC(=O)Nc1nc2cc3nc(NC(=O)CN(C)C4CCCCC4)sc3cc2s1)C1CCCCC1.Cl.Cl	-4%	6%	–	–	–	inhibition in vivo at 100 mg/kg (Rattus norvegicus [1]): 27%; inhibition in vivo at 100 mg/kg (Rattus norvegicus [2]): 32%
CCN(CC)CCOc1ccc2c(c1)C(=O)c1cc(OCCN(CC)CC)ccc1-2 [TILORONE]	10%	0%	–	–	–	Activity (Mus musculus [24]): 28%; Inhibition (Rattus norvegicus [25]): 53%; inhibition in vivo at 100 mg/kg (Rattus norvegicus [26]): 59%; inhibition in vivo at 100 mg/kg (Rattus norvegicus [27]): 45%
